Laboratory results from ChEMBL document CHEMBL5149984, “Discovery of HN37 as a Potent and Chemically Stable Antiepileptic Drug Candidate” (J Med Chem, 2021).

Key:
[1] = biological target: T1, Potassium voltage-gated channel subfamily KQT member 2/member 3 (Rattus norvegicus) (UniProt O88943+O88944); assay: Agonist activity at rat KCNQ2/3 channel expressed in CHO cells assessed as shift of half voltage of maximal activation at 10 uM by patch clamp method; type: cell-based; details: filed as agonist
Method in brief: (§1)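 Whole-cell patch clamp at room temperature on CHO cells (DMEM/F12, 10% FBS) transiently co-transfected with EGFP and hKCNQ1, rKCNQ2, rKCNQ3 A278T, hKCNQ4 or hKCNQ5; KCNQ2/3 at 1:1 cDNA ratio. Pipette solution 145 mM KCl, 5 mM MgATP, pH 7.3; bath 140 mM NaCl, 5 mM KCl, pH 7.4, under perfusion. V1/2 from Boltzmann fits; I/I0 is current amplitude with versus without compound; n = 4−6.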

[2] = biological target: T2, Potassium voltage-gated channel subfamily KQT member 4 (Homo sapiens) (UniProt P56696); assay: Agonist activity at human KCNQ4 channel expressed in CHO cells assessed as shift of half voltage of maximal activation at 10 uM by patch clamp method; type: cell-based; details: filed as agonist; method in brief: as §1
T2 sequence (whole entry): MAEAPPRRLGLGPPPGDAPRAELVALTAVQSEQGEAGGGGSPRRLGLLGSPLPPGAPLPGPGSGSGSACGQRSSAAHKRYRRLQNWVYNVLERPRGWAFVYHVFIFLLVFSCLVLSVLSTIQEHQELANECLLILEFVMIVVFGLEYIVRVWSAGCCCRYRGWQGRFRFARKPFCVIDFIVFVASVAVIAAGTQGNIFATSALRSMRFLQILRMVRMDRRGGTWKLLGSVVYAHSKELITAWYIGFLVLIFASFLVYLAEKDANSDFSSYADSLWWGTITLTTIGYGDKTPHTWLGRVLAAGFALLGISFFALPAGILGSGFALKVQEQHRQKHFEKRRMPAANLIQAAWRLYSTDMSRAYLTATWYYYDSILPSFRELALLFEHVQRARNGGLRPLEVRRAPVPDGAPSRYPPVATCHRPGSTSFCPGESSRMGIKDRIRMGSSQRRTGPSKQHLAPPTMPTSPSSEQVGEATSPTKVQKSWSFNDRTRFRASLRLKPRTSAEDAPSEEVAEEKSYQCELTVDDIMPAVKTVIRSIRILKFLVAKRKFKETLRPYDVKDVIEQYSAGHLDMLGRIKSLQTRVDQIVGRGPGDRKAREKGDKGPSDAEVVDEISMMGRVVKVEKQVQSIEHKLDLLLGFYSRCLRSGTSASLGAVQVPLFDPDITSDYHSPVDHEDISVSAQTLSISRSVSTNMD

[3] = biological target: Potassium voltage-gated channel subfamily KQT member 5 (Homo sapiens) (UniProt Q9NR82); assay: Agonist activity at human KCNQ5 channel expressed in CHO cells assessed as amplitude change of outward current at 10 uM by patch clamp method; type: cell-based; details: filed as agonist; method in brief: as §1
Potassium voltage-gated channel subfamily KQT member 5 (Homo sapiens), sequence (Q9NR82 whole entry): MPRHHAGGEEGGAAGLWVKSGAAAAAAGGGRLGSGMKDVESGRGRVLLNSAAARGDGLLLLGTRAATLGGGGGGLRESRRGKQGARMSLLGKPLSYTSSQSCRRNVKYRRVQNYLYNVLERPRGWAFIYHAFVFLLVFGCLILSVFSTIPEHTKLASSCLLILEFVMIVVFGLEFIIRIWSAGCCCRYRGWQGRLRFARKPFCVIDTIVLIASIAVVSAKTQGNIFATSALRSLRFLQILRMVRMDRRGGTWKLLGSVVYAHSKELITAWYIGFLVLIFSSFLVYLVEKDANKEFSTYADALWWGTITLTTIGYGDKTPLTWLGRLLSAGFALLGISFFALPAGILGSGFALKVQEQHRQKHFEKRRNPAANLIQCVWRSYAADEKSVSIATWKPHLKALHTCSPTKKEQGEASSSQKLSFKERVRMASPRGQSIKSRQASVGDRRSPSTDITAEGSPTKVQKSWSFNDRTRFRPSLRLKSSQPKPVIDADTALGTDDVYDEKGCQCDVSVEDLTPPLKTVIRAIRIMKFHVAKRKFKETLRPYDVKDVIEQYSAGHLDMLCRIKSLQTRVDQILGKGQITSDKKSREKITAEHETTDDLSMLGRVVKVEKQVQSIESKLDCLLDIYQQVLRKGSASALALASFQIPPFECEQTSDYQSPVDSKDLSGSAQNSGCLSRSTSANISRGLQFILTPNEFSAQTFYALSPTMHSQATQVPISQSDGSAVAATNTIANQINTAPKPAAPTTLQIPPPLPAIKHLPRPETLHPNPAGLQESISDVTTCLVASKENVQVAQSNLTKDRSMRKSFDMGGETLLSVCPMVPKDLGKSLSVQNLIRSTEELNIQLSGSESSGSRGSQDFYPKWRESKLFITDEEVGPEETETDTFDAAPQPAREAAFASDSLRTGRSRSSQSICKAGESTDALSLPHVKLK

[4] = AUC(0 to t) in Kunming mouse plasma at 2 mg/kg, iv measured upto 24 hrs by LC-MS/MS method; type: ADME, organism-based; design: time < 24 hrs, dose 2 mg/kg, route iv
Method in brief: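 KM male mice (18−24 g), fasted 12 h before and 2 h after dosing. HN37 given orally at 5 mg/kg in 5% DMSO/5% Tween 80/90% saline, or iv at 2 mg/kg after dilution in saline with 1% Tween 80; n = 3 per time point. Blood sampled 0.25–24 h (from 0.083 h after iv); whole brain taken after oral dosing. Plasma and brain extracted with acetonitrile, quantified by LC−MS/MS; AUC0−t by trapezoidal method.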

[5] = Half life in Kunming mouse plasma at 2 mg/kg, iv measured upto 24 hrs by LC-MS/MS method; type: ADME, organism-based
Method in brief: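 Male KM mice (n = 3 per time point) given 2 mg/kg i.v. in normal saline with 1% Tween 80, diluted from the oral formulation. Retro-orbital plexus blood taken at 0.083–24 h. Plasma extracted with acetonitrile plus internal standard and assayed by LC−MS/MS.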

[6] = Metabolic stability in mouse liver microsomes assessed as intrinsic clearance; type: ADME, Microsome; details: read-out: CLH
[7] = biological target: CYP2D6 (Homo sapiens, UniProt P10635); assay: Inhibition of human liver microsome CYP2D6 at 0.10 to 50 uM preincubated with NADPH for 0.5 hrs followed by substrate addition by LC-MS/MS method relative to control; type: ADME; details: liver microsomes, dose 0.1-50 µM
CYP2D6, sequence (P10635 whole entry): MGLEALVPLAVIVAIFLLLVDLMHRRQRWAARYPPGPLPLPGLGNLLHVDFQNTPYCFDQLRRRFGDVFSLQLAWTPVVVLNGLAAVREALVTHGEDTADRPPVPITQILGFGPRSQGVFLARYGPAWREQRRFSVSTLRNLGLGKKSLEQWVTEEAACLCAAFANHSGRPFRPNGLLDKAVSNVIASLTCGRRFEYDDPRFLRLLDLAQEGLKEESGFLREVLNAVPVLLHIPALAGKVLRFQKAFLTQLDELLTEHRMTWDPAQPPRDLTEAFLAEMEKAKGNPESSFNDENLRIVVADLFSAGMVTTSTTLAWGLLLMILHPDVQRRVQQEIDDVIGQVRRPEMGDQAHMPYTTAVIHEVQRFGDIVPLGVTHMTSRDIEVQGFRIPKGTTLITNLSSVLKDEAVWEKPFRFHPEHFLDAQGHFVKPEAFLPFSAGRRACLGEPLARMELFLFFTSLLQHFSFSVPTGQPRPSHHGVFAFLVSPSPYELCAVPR

[8] = biological target: T3, Potassium voltage-gated channel subfamily KQT member 1 (Homo sapiens, UniProt P51787); assay: Agonist activity at human KCNQ1 channel expressed in CHO cells assessed as shift of half voltage of maximal activation at 0.1 uM by patch clamp method; type: cell-based; method in brief: as §1
T3 sequence (P51787 whole entry): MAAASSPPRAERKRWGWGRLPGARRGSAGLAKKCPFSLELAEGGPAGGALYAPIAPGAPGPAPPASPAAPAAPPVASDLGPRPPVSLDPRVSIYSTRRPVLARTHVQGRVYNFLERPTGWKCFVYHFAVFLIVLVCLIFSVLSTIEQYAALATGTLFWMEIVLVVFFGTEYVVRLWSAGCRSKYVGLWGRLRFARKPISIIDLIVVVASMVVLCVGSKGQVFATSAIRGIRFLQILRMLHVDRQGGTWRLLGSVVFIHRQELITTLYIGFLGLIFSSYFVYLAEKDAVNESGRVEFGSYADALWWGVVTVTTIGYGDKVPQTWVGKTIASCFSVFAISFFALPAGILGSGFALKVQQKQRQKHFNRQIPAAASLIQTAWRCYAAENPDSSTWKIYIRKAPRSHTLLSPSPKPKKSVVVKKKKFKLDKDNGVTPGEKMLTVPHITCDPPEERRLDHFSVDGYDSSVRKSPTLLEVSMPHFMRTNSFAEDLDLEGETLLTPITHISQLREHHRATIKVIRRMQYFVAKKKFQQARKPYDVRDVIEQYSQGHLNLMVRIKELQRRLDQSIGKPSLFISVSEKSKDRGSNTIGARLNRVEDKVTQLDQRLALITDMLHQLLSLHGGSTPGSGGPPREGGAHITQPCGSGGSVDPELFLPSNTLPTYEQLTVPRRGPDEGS

[9] = test system: CHO; assay: Agonist activity at rat KCNQ3 A278T mutant expressed in CHO cells assessed as amplitude change of outward current at 0.1 uM by patch clamp method; type: cell-based; details: filed as agonist; method in brief: as §1
[10] = biological target: T2, Potassium voltage-gated channel subfamily KQT member 4 (Homo sapiens); assay: Agonist activity at human KCNQ4 channel expressed in CHO cells assessed as shift of half voltage of maximal activation at 0.1 uM by patch clamp method; type: cell-based; details: filed as agonist; method in brief: as §1
[11] = biological target: T1, Potassium voltage-gated channel subfamily KQT member 2/member 3 (Rattus norvegicus); assay: Potency index, ratio of retigabine EC50 to test compound EC50 for agonist activity at rat KCNQ2/3 channel expressed in CHO cells by patch clamp method; type: cell-based
[12] = test system: Mus musculus; assay: Anticonvulsant activity in MES induced Kunming mouse model of seizure at 5 mg/kg, po after 1 hr; type: functional
Method in brief: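 MES test in male KM mice. Compounds freshly suspended in 0.5% CMC-Na and given by gavage at 20 mL/kg; 160 V stimulus through ear clips. Protection scored as absence of hindlimb tonic extension; time course at 0.25, 0.5, 1 and 2 h, otherwise tested at 1 h. ED50 from dose−response by nonlinear regression; Fisher's exact test versus vehicle.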

[13] = Ratio of drug concentration in brain to plasma of MES induced Kunming mouse model of seizure

| Structure (SMILES) | Activity [1] [mV] | Activity [2] [mV] | Activity [3] | AUC(0-t) at 24 h [4] [ng·h/mL] | half-life [5] [min] | CLint scaled [6] [mL/min/kg] | inhibition at 0.5 h, up to 50 µM [7] [%] | Activity [8] [mV] | Activity [9] | Activity [10] [mV] | Ratio EC50 [11] | Activity [12] [%] | Kp [13] |
| --- | --- | --- | --- | --- | --- | --- | --- | --- | --- | --- | --- | --- | --- |
| CCOC(=O)Nc1ccc(NCc2ccc(F)cc2)cc1N [EZOGABINE] | -34.3 | -34.1 | 3.04 |  |  |  |  |  |  |  |  |  |  |
| C#CCN(Cc1ccc(F)cc1)c1cc(C)c(NC(=O)OC)c(C)c1 |  |  |  | 531 | 48 | 438 | < 25 | -5.47 | 2.1 | -56.6 | 125 | 100 | 1.4 |
